pIC50: −log10 of the molar value. Calls of active or inactive are those of the source.
Columns and labels:
[1] = Ratio of LD50 for Swiss mice (Mus musculus) to ED50 for Plasmodium vinckei petteri infected mice (Mus musculus); format: functional
Outline: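 Therapeutic index: LD50 (healthy Swiss mice, observed 60 days) divided by ED50 from the 4-day P. vinckei petteri suppressive test.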

Plasmodium falciparum [2] = test: Antimalarial activity against chloroquine-sensitive Plasmodium falciparum F32; format: functional, organism-based
Outline: (§1)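 Asexual P. falciparum grown in culture at 37°C under 5% CO2 and exposed to drug dilutions for 48 h. Growth inhibition measured by radioactive micromethod. IC50 read graphically from concentration vs % growth inhibition; mean of at least three independent experiments.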

Plasmodium falciparum [3] = test: Antimalarial activity against chloroquine-sensitive Plasmodium falciparum Nigeria; format: functional, organism-based, Nigerian; outline: as §1
Plasmodium falciparum [4] = test: Antimalarial activity against chloroquine-resistant Plasmodium falciparum FcB1; format: functional, organism-based; outline: as §1
Plasmodium falciparum [5] = test: Antimalarial activity against chloroquine-resistant Plasmodium falciparum FcM29; format: functional, organism-based; outline: as §1
[6] = tested on: Plasmodium vinckei petteri; test: Antimalarial activity against Plasmodium vinckei petteri infected intraperitoneally dosed Swiss Albino mice (Mus musculus); format: functional
Outline: (§2)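 Four-day suppressive test: groups of five female Swiss albino mice infected i.p. on day 0 with 2 × 10^7 parasitized red cells, then dosed once daily for 4 days (i.p., p.o. or s.c.; DMSO vehicle, chloroquine in 0.9% NaCl). Parasitemia read on day 4 vs untreated controls; ED50/ED90 as % growth inhibition; CD50/CD90 = cure (no parasites at 60 days).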

[7] = Ratio of IC50 for HCT cells to IC50 for Plasmodium falciparum; format: functional
[8] = tested on: Plasmodium vinckei petteri; test: Antimalarial activity against Plasmodium vinckei petteri infected mice (Mus musculus) at 5 mg/kg/day, peroral administered 4 days after infection for 4 days; format: functional, organism-based
Outline: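 Established-infection test: mice infected with 10^6 P. vinckei petteri on day 0 and left untreated until day 4. Then dosed p.o. by gavage once daily in DMSO for 4 days (days 4–7). Thin blood smears taken daily before and after treatment, with follow-up for recrudescence to 60 days.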

[9] = Cytotoxicity against human HCT cells assessed as [3H]thymidine incorporation; format: cell-based
Outline: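 HCT human colorectal tumour cells grown with 10% fetal calf serum and harvested with 0.05% trypsin-EDTA. Plated at 15 × 10^3 cells/well with drug dilutions.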

[10] = tested on: Plasmodium vinckei petteri; test: Antimalarial activity against Plasmodium vinckei petteri infected orally dosed Swiss Albino mice (Mus musculus); format: functional; details: for ED50 / ED90: Plasmodium vinckei, po; outline: as §2
[11] = tested on: Plasmodium vinckei petteri; test: Antimalarial activity against Plasmodium vinckei petteri infected subcutaneously dosed Swiss Albino mice (Mus musculus); format: functional; details: for ED50 / ED90: Plasmodium vinckei, sc; outline: as §2
[12] = tested on: Plasmodium yoelii nigeriensis; test: Antimalarial activity against Plasmodium yoelii nigeriensis infected mice (Mus musculus) by oral dose; format: functional
Outline: (§3)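 Four-day suppressive test with P. yoelii nigeriensis: infected mice given drug once daily for four consecutive days p.o. or s.c. (DMSO vehicle, chloroquine in 0.9% NaCl). Parasitemia compared with untreated controls. Cure was defined as no parasites detected after 60 days, with CD50 taken as the dose curing 50% of mice.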

[13] = tested on: Plasmodium yoelii nigeriensis; test: Antimalarial activity against Plasmodium yoelii nigeriensis infected subcutaneously dosed mice (Mus musculus); format: functional; details: for ED50 / ED90: Plasmodium yoelii, sc; outline: as §3
Plasmodium falciparum [14] = test: Growth inhibition after 6 hrs in chloroquine-resistant Plasmodium falciparum FcB1; format: functional, organism-based; details: FcB1, 6 h
Outline: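 Plasmion-synchronized FcB1 parasites plated at ring stage and exposed to drug during successive 6-h windows of the erythrocytic cycle (one plate per period). Artemisinin tested at 7, 14, 28 nM; chloroquine at 120, 163, 232 nM; trioxaquine at 11.5, 23, 46 nM. Dilutions prepared daily.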

Plasmodium falciparum [15] = test: Antimalarial activity against chloroquine-resistant Plasmodium falciparum W2 gametocytes (stage 2 & 3); format: functional, organism-based
Outline: (§4)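 W2 gametocyte cultures treated with 50 mM N-acetyl-D-glucosamine for 3 or 5 days to remove asexual forms. Young (7-day) or old (13-day) cultures exposed to drug dilutions for 48 h. Giemsa thin films made and gametocytes counted per 6,000–10,000 erythrocytes. Mean of three independent experiments.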

Plasmodium falciparum [16] = test: Antimalarial activity against chloroquine-resistant Plasmodium falciparum W2 gametocytes (stage 4 & 5); format: functional, organism-based; outline: as §4
Plasmodium falciparum [17] = test: Antimalarial activity against chloroquine-resistant Plasmodium falciparum W2 asexual […]; format: functional, organism-based

With `CC(C)C1=C[C@H]2OC3(CCC(NCCNc4ccnc5cc(Cl)ccc45)CC3)OO[C@@]2(C)CC1` (stereo in doubt; form 5) as the compound, how does the Ratio LD50/ED50 [1] read?
The Ratio LD50/ED50 was 23.

With `CC(C)C1=C[C@H]2OC3(CCC(NCCNc4ccnc5cc(Cl)ccc45)CC3)OO[C@@]2(C)CC1` (stereo in doubt; form 6) [TRIOXAQUINE 3] as the compound, how does the pIC50 (Plasmodium falciparum [2]) read?
Its pIC50 is 7.74.

And the pIC50 (Plasmodium falciparum [3])?
Its pIC50 is 7.74.

What about the pIC50 (Plasmodium falciparum [4]) of the same compound?
Its pIC50 is 7.59.

What about the pIC50 (Plasmodium falciparum [5]) of the same compound?
Its pIC50 is 7.74.

With `CC(C)C1=C[C@H]2OC3(CCC(NCCNc4ccnc5cc(Cl)ccc45)CC3)OO[C@@]2(C)CC1` (stereo in doubt; form 7) [TRIOXAQUINE 3] as the compound, how does the pIC50 (Plasmodium falciparum [2]) read?
Its pIC50 is 8.15.

What about the pIC50 (Plasmodium falciparum [4]) of the same compound?
The pIC50 was 8.15.

And the pIC50 (Plasmodium falciparum [5])?
Its pIC50 is 8.15.

With `CC(C)C1=C[C@H]2OC3(CCC(NCCNc4ccnc5cc(Cl)ccc45)CC3)OO[C@@]2(C)CC1` (stereo in doubt; form 8) [TRIOXAQUINE 3] as the compound, how does the pIC50 (Plasmodium falciparum [2]) read?
Its pIC50 is 7.96.

And the pIC50 (Plasmodium falciparum [4])?
Its pIC50 is 8.10.

And the pIC50 (Plasmodium falciparum [5])?
Its pIC50 is 7.92.

For `CC(C)C1=C[C@H]2OC3(CCC(NCCNc4ccnc5cc(Cl)ccc45)CC3)OO[C@@]2(C)CC1.O=C(O)CC(O)(CC(=O)O)C(=O)O` (stereo in doubt; form 9), which ED50 [6] is on record?
The ED50 was 3 mg/kg/day.

And the ED90 [6]?
Its ED90 is 8 mg/kg/day.

Which CD50 [6] does the source give for `CC(C)C1=C[C@H]2OC3(CCC(NCCNc4ccnc5cc(Cl)ccc45)CC3)OO[C@@]2(C)CC1.O=C(O)CC(O)(CC(=O)O)C(=O)O` (stereo in doubt; form 10) here?
Its CD50 is 7 mg/kg/day.

What about the ED50 [6] of the same compound?
The ED50 was 7 mg/kg/day.

What about the ED90 [6] of the same compound?
Its ED90 is 2.5 mg/kg/day.

Which “Ratio IC50” value [7] does the source give for `C[C@@H]1CC[C@H]2[C@@H](C)C(=O)O[C@@H]3O[C@@]4(C)CC[C@@H]1[C@]32OO4` [ARTEMISININ] here?
The value was 4370.

What about the Activity [8] of the same compound?
Its Activity is “Active”.

What about the pIC50 (Plasmodium falciparum [2]; Plasmodium falciparum, F32) of the same compound?
The pIC50 was 8.22.

What about the pIC50 (Plasmodium falciparum [4]; Plasmodium falciparum, FcB1) of the same compound?
The pIC50 was 8.30.

What about the pIC50 (Plasmodium falciparum [5]; Plasmodium falciparum, FcM29) of the same compound?
Its pIC50 is 8.10.

And the pIC50 [9]?
Its pIC50 is < 4.46.

What about the ED50 ([6]; Plasmodium vinckei, ip, read-out: ED50) of the same compound?
Its ED50 is 4 mg/kg/day.

What about the ED90 ([6]; Plasmodium vinckei, ip, read-out: ED90) of the same compound?
Its ED90 is > 5 mg/kg/day.

What about the CD50 [10] of the same compound?
The CD50 was >25 mg/kg/day.

What about the CD90 [10] of the same compound?
Its CD90 is >25 mg/kg/day.

What about the ED50 [10] of the same compound?
The ED50 was 17 mg/kg/day.

And the ED90 [10]?
The ED90 was 30 mg/kg/day.

And the CD50 [11]?
The CD50 was >10 mg/kg/day.

What about the CD90 [11] of the same compound?
Its CD90 is >10 mg/kg/day.

And the ED50 [11]?
The ED50 was 3.2 mg/kg/day.

What about the ED90 [11] of the same compound?
Its ED90 is 8 mg/kg/day.

And the CD50 [12]?
The CD50 was 75 mg/kg/day.

What about the CD90 [12] of the same compound?
The CD90 was >100 mg/kg/day.

And the ED50 ([12]; Plasmodium yoelii, po)?
The ED50 was 16 mg/kg/day.

What about the ED90 ([12]; Plasmodium yoelii, po) of the same compound?
The ED90 was 27 mg/kg/day.

What about the CD50 [13] of the same compound?
Its CD50 is 7 mg/kg/day.

And the CD90 [13]?
The CD90 was 23 mg/kg/day.

And the ED50 [13]?
Its ED50 is 5 mg/kg/day.

And the ED90 [13]?
The ED90 was 23 mg/kg/day.

And the pIC50 (Plasmodium falciparum [14])?
Its pIC50 is 7.82.

With `C[C@H]1[C@H](OC(=O)CCC(=O)O)O[C@@H]2O[C@@]3(C)CC[C@H]4[C@H](C)CC[C@@H]1[C@@]24OO3` [ARTESUNATE] as the compound, how does the pIC50 (Plasmodium falciparum [5]; Plasmodium falciparum, FcM29) read?
The pIC50 was 8.80.

What about the CD50 [10] of the same compound?
The CD50 was 19 mg/kg/day.

And the CD90 [10]?
The CD90 was 28 mg/kg/day.

What about the ED50 [10] of the same compound?
The ED50 was 2.5 mg/kg/day.

What about the ED90 [10] of the same compound?
Its ED90 is 8 mg/kg/day.

And the CD50 [11]?
Its CD50 is 2.5 mg/kg/day.

What about the CD90 [11] of the same compound?
Its CD90 is 7.5 mg/kg/day.

And the ED50 [11]?
The ED50 was 0.3 mg/kg/day.

And the ED90 [11]?
The ED90 was 0.8 mg/kg/day.

What about the pIC50 (Plasmodium falciparum [15]) of the same compound?
The pIC50 was 7.14.

And the pIC50 (Plasmodium falciparum [16])?
The pIC50 was 6.97.

And the pIC50 (Plasmodium falciparum [17])?
Its pIC50 is 8.22.

With `O=C1C(O)=C([C@H]2CC[C@H](c3ccc(Cl)cc3)CC2)C(=O)c2ccccc21` [ATOVAQUONE] as the compound, how does the pIC50 (Plasmodium falciparum [15]) read?
Its pIC50 is 4.62.

What about the pIC50 (Plasmodium falciparum [16]) of the same compound?
Its pIC50 is 4.30.

And the pIC50 (Plasmodium falciparum [17])?
Its pIC50 is 8.34.

With `CCN(CC)CCCC(C)Nc1ccnc2cc(Cl)ccc12` (centres undefined) [CHLOROQUINE] as the compound, how does the pIC50 [9] read?
Its pIC50 is 4.30.

And the CD50 [13]?
Its CD50 is 3 mg/kg/day.

What about the CD90 [13] of the same compound?
Its CD90 is 5 mg/kg/day.

And the ED50 [13]?
The ED50 was 3 mg/kg/day.

What about the ED90 [13] of the same compound?
The ED90 was 5 mg/kg/day.

Which results are given for `COc1cc(NC(C)CCCN)c2ncccc2c1` (centres undefined) [PRIMAQUINE]?
pIC50 (Plasmodium falciparum [15]): 5.34; pIC50 (Plasmodium falciparum [16]): 5.81; pIC50 (Plasmodium falciparum [17]): 5.88
